# Calls of active or inactive are those of the source. The rule behind the calls is not given here.
# How the values were obtained:
# Staphylococcus [1] = assay: Antibacterial activity against penicillin-sensitive Staphylococcus pyogenes assessed as growth inhibition after 24 hrs; type: functional
# Procedure, shortened: (§1)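 Halving (twofold) serial dilutions of compound in nutrient broth, in vitro. Incubated 24 hr at 37°. Value reported is the lowest concentration that inhibited growth.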
# Staphylococcus [2] = assay: Antibacterial activity against penicillin-resistant Staphylococcus pyogenes assessed as growth inhibition after 24 hrs; type: functional; procedure, shortened: as §1
# Enterococcus faecalis = assay: Antibacterial activity against Streptococcus faecalis assessed as growth inhibition after 24 hrs; type: functional
# Procedure, shortened: (§2)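 Twofold serial dilutions in nutrient broth. The minimum concentration inhibiting visible growth was read after 24 hr incubation at 37°.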
# [3] = (§3) Antibacterial activity against Salmonella pullorum assessed as growth inhibition after 24 hrs; type: functional, Salmonella enterica subsp. enterica serovar Pullorum; conditions: Salmonella enterica, 24 h; read-out: MIC; procedure, shortened: as §2
# Pseudomonas aeruginosa = assay: Antibacterial activity against Pseudomonas aeruginosa assessed as growth inhibition after 24 hrs; type: functional; procedure, shortened: as §2
# Escherichia coli = assay: Antibacterial activity against Escherichia coli 198 assessed as growth inhibition after 24 hrs; type: functional; procedure, shortened: as §2
# Klebsiella aerogenes = assay: Antibacterial activity against Aerobacter aerogenes assessed as growth inhibition after 24 hrs; type: functional; procedure, shortened: as §2
# Proteus vulgaris = assay: Antibacterial activity against Proteus vulgaris assessed as growth inhibition after 24 hrs; type: functional; procedure, shortened: as §2
# Klebsiella pneumoniae = assay: Antibacterial activity against Klebsiella pneumoniae assessed as growth inhibition after 24 hrs; type: functional; procedure, shortened: as §2
# Serratia marcescens = assay: Antibacterial activity against Serratia marcescens assessed as growth inhibition after 24 hrs; type: functional; procedure, shortened: as §2
# Candida albicans = assay: Antifungal activity against Candida albicans assessed as growth inhibition after 5 days at 37 degC; type: functional
# Procedure, shortened: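 Twofold serial dilutions in Sabouraud broth. The minimum inhibitory concentration was read after 5 days at 37°.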
# Nannizzia gypsea = assay: Antifungal activity against Microsporum gypseum assessed as growth inhibition after 10 days at 28 degC; type: functional
# Procedure, shortened: (§4)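 Twofold serial dilutions in Sabouraud broth. The minimum inhibitory concentration was read after 10 days at 28°.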
# [4] = Antifungal activity against Trichophyton granulosum assessed as growth inhibition after 10 days at 28 degC; type: functional; conditions: Trichophyton mentagrophytes var. granulosum; procedure, shortened: as §4
# Eimeria tenella [5] = assay: Anticoccidal activity against Eimeria tenella assessed as improved weight gain and mortality in chicken relative to noninfected control; type: functional, organism-based
# Procedure, shortened: (§5)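 Chickens with experimental coccidiosis received compound orally in the diet at 0.05%, starting 1 day before infection. Efficacy was judged 6 days later from survival and weight gain.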
# Eimeria acervulina [6] = assay: Anticoccidal activity against Eimeria acervulina assessed as improved weight gain in chicken; type: functional, organism-based; procedure, shortened: as §5
# [7] = test system: Salmonella enterica subsp. enterica serovar Pullorum; assay: as §3; type: functional; procedure, shortened: as §2
# Eimeria tenella [8] = assay: Anticoccidal activity against Eimeria tenella assessed as improved weight gain in chicken at 0.05%, po; type: functional, organism-based; procedure, shortened: as §5
# Eimeria tenella [9] = assay: Anticoccidal activity against Eimeria tenella assessed as improved weight gain in chicken at 0.002%, po; type: functional, organism-based
# Eimeria acervulina [10] = assay: Anticoccidal activity against Eimeria acervulina assessed as improved weight gain and mortality in chicken relative to noninfected control; type: functional, organism-based; procedure, shortened: as §5
# [11] = Staphylococcus, 24 h, read-out: MIC
# [12] = Enterococcus faecalis, 24 h, read-out: MIC
# [13] = Pseudomonas aeruginosa, 24 h, read-out: MIC
# [14] = Escherichia coli, 198, 24 h, read-out: MIC
# [15] = Klebsiella aerogenes, 24 h, read-out: MIC
# [16] = Proteus vulgaris, 24 h, read-out: MIC
# [17] = Klebsiella pneumoniae, 24 h, read-out: MIC
# [18] = Serratia marcescens, 24 h, read-out: MIC
# [19] = Nannizzia gypsea, 240 h, read-out: MIC
# [20] = Candida albicans, 120 h, read-out: MIC
Compound,MIC (Staphylococcus [1]; [11]) [mg/L],MIC (Staphylococcus [2]; [11]) [mg/L],MIC (Enterococcus faecalis; [12]) [mg/L],MIC [3] [mg/L],MIC (Pseudomonas aeruginosa; [13]) [mg/L],MIC (Escherichia coli; [14]) [mg/L],MIC (Klebsiella aerogenes; [15]) [mg/L],MIC (Proteus vulgaris; [16]) [mg/L],MIC (Klebsiella pneumoniae; [17]) [mg/L],MIC (Serratia marcescens; [18]) [mg/L],MIC (Candida albicans),MIC (Nannizzia gypsea; [19]) [mg/L],MIC [4],Activity (Eimeria tenella [5]),Activity (Eimeria acervulina [6]),MIC (Staphylococcus [1]),MIC (Staphylococcus [2]),MIC (Enterococcus faecalis),MIC [7],MIC (Pseudomonas aeruginosa),other results
COC1OC(C)(c2ccc(-c3ccccc3)cc2)C(=O)CC1N1CCOCC1 (stereo not given),3.2,3.2,3.2,3.2,3.2,3.2,3.2,3.2,3.2,3.2,inactive,3.2,16 mg/L,Active,inactive,,,,,,
CNC1CC(O)C(C)(c2ccc(-c3ccccc3)cc2)OC1OC (stereo not given),,,,,,,,,,,inactive,,inactive,,inactive,inactive,inactive,inactive,inactive,inactive,MIC (Escherichia coli): inactive; MIC (Klebsiella aerogenes): inactive; MIC (Proteus vulgaris): inactive; MIC (Klebsiella pneumoniae): inactive; MIC (Serratia marcescens): inactive; MIC (Nannizzia gypsea): inactive; Activity (Eimeria tenella [8]): inactive
"COC1C=CC(=O)C(C)(c2ccc(-c3ccccc3)cc2)O1 (single isomer, unassigned; isomer 1)",,,,,,,,,,,,,8 mg/L,,,,,,,,Activity (Eimeria tenella [8]): inactive
CNC(=O)OC1C=CC(=O)C(C)(c2ccc(-c3ccccc3)cc2)O1 (stereo not given),,,,,,,,,,,,1.6,1.6 mg/L,Active,inactive,inactive,inactive,inactive,inactive,inactive,MIC (Escherichia coli): inactive; MIC (Klebsiella aerogenes): inactive; MIC (Proteus vulgaris): inactive; MIC (Klebsiella pneumoniae): inactive; MIC (Serratia marcescens): inactive; MIC (Candida albicans; [20]): 250 mg/L
COC1C=CC(=O)C(C)(c2ccc(-c3ccccc3)cc2)O1 (stereo in doubt; 1a) [listing 1 of 2 here],6.2,6.2,6.2,6.2,6.2,6.2,6.2,6.2,6.2,6.2,,2,,,,,,,,,MIC (Candida albicans; [20]): 32 mg/L
CCCCc1cc2c(=O)c(C(=O)OC)c[nH]c2cc1OCc1ccccc1,,,,,,,,,,,,,,,,,,,,,Activity (Eimeria tenella [9]): Active
COC1C=CC(=O)C(C)(c2ccc(-c3ccccc3)cc2)O1 (stereo in doubt; 1a) [listing 2 of 2 here],,,,,,,,,,,,,1 mg/L,Active,,,,,,,
"COC1OC(C)(c2ccc(-c3ccccc3)cc2)C(=O)CC1N(C)C (single isomer, unassigned; isomer 1)",,,,,,,,,,,,,8 mg/L,Active,,,,,,,Activity (Eimeria acervulina [10]): Active
COC1OC(C)(c2ccc(-c3ccccc3)cc2)C(O)CC1N1CCN(C)CC1 (stereo not given),,,,,,,,,,,inactive,,inactive,Active,inactive,inactive,inactive,inactive,inactive,inactive,MIC (Escherichia coli): inactive; MIC (Klebsiella aerogenes): inactive; MIC (Proteus vulgaris): inactive; MIC (Klebsiella pneumoniae): inactive; MIC (Serratia marcescens): inactive; MIC (Nannizzia gypsea): inactive
CN(C)C(=O)OC1C=CC(=O)C(C)(c2ccc(-c3ccccc3)cc2)O1 (stereo not given),6.2,6.2,6.2,6.2,6.2,6.2,6.2,6.2,6.2,6.2,,8,6.2 mg/L,Active,,,,,,,MIC (Candida albicans; [20]): 50 mg/L; Activity (Eimeria acervulina [10]): Active

# Reference: ChEMBL document CHEMBL3272204, “Products from furans. 1. Sunthesis and anticoccidial and antimicrobial activity of 5-amino-5,6-dihydro-6-methoxy-2-methyl-2-(4'-biphenylyl)-2H-pyran-3(4H)-ones and related compounds” (1976)
